The target of data set [1] is T1, C-type lectin domain family 4 member E (Mus musculus) (UniProt Q9R0Q8).
T1 sequence (whole entry): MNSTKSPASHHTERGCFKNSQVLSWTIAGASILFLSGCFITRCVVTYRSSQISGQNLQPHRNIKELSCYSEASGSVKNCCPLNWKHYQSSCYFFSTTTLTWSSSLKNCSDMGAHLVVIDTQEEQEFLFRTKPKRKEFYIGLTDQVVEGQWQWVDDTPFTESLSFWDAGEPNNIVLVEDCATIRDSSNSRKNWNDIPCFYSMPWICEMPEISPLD
In words: Agonist activity at mincle in wild type C57BL/6 mouse GM-CSF derived BMDM assessed as increase in IL-6 release at 0.1 to 1 nmol after 24 hrs by sandwich ELISA. The procedure, abridged:
(§1)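 Wild-type or Mincle−/− C57BL/6 bone marrow was cultured 8 days with GM-CSF 50 ng/mL in complete RPMI. Macrophages were detached with Acutase and seeded on ligand-coated plates (0.1 or 1 nmol/well); LPS 100 ng/mL was used as comparator. Supernatant was taken at 24 h and TNF, IL-6, IL-1β and MIP-2 measured by sandwich ELISA. Representative of three experiments in triplicate (±SD).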
For orientation: ELISA stands for enzyme-linked immunosorbent assay.

Data set [2] deals with T1, C-type lectin domain family 4 member E (Mus musculus). The data set is described as follows: Agonist activity at mincle in wild type C57BL/6 mouse GM-CSF derived BMDM assessed as increase in TNF release at 0.1 to 1 nmol after 24 hrs by sandwich ELISA. The essentials:
as §1

Data set [3] addresses T2, C-type lectin domain family 4 member E (Homo sapiens) (UniProt Q9ULY5).
T2 sequence (whole entry): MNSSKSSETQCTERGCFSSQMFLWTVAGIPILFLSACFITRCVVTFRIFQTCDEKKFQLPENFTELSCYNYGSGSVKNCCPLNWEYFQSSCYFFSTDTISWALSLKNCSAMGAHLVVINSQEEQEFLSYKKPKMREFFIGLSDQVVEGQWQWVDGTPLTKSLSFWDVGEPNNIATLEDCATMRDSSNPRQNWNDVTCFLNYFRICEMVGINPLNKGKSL
In words: Agonist activity at human mincle coupled with FcRgamma expressed in 2B4-NFAT-GFP reporter cells up to 1 nmol after 18 hrs by flow cytometric analysis. The data set is classed as cell-based. The essentials: (§2)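 2B4 NFAT-GFP reporter cells expressing mouse or human Mincle plus FcRγ were placed on plates coated with ligand at 0.01, 0.1 or 1 nmol/well; cells expressing FcRγ only served as negative control. Ligand was coated from isopropanol, 0.05 mM, and solvent evaporated. After 18 h, cells were harvested, stained with propidium iodide and GFP read by flow cytometry. Mean of three experiments in duplicate (±SEM).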
On the technique in general: A flow cytometer gives signals particle by particle.

Data set [4] deals with T1, C-type lectin domain family 4 member E (Mus musculus). In words: Binding affinity to recombinant mouse mincle extracellular domain fused with human IgG Fc expressed in HEK293T cells at 0.1 nmol by ELISA. The data set is classed as cell-based. The note with it: HEK-293T.
The target is the same in data set [5]. The data set is described as follows: Agonist activity at mincle in wild type C57BL/6 mouse GM-CSF derived BMDM assessed as increase in MIP2 release at 0.1 to 1 nmol after 24 hrs by sandwich ELISA. The procedure, abridged:
as §1

The target is the same in data set [6]. The data set is described as follows: Agonist activity at mincle in wild type C57BL/6 mouse GM-CSF derived BMDM assessed as increase in IL-1beta release at 0.1 to 1 nmol after 24 hrs by sandwich ELISA. The essentials: as §1
For data set [7] the target is unchanged. In words: Agonist activity at mouse mincle coupled with FcRgamma expressed in 2B4-NFAT-GFP reporter cells up to 1 nmol after 18 hrs by flow cytometric analysis. The data set is classed as cell-based. The procedure, abridged: as §2
Data set [8] deals with BMDM. In words: Immunostimulatory activity in mincle-/- C57BL/6 mouse GM-CSF derived BMDM assessed as increase in MIP2 release at […] after 24 hrs by sandwich ELISA method. The data set is classed as functional, cell-based. The essentials: as §1
Data set [9] relates to BMDM. The data set is described as follows: Immunostimulatory activity in mincle-/- C57BL/6 mouse GM-CSF derived BMDM assessed as increase in IL-6 release at […] after 24 hrs by sandwich ELISA method. The data set is classed as functional, cell-based. The procedure, abridged: as §1
Data set [10] deals with T2, C-type lectin domain family 4 member E (Homo sapiens). The data set is described as follows: Binding affinity to recombinant human mincle extracellular domain fused with human IgG Fc expressed in HEK293T cells at 0.1 nmol by ELISA. The data set is classed as cell-based. The note with it: HEK-293T.
In data set [11] the test system is BMDM. The data set is described as follows: Immunostimulatory activity in mincle-/- C57BL/6 mouse GM-CSF derived BMDM assessed as increase in TNF release at […] after 24 hrs by sandwich ELISA method. The format is functional, cell-based. The procedure, abridged: as §1
Data set [12] has as its system BMDM. In words: Immunostimulatory activity in mincle-/- C57BL/6 mouse GM-CSF derived BMDM assessed as increase in IL-1beta release at […] after 24 hrs by sandwich ELISA method. The data set is classed as functional, cell-based. The procedure, abridged:
as §1

A short description of data set [13]: Toxicity in Atlantic horseshoe crab blood limulus amebocyte lysate by chromogenic endotoxin test. The note with it: limulus polyphemus. The essentials:
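Endotoxin was measured by chromogenic Limulus amebocyte lysate assay at a sensitivity of ≤0.1 EU/mL.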

The species named for data set [14] is Mus musculus. In words: Adjuvant activity in immunized C57BL/6 mouse assessed as increase in OVA-specific IgG2c production in serum at 0.3 umol treated with ovalbumin for 7 days followed by stimulation with OVA for 7 days and restimulation with OVA measured 24 to 48 hrs post OVA challenge relative to control. The format is functional.
The species entered for data set [15] is Mus musculus. The data set is described as follows: Adjuvant activity in immunized C57BL/6 mouse assessed as increase in OVA-specific IgG1 production in serum at 0.3 umol treated with ovalbumin for 7 days followed by stimulation with OVA for 7 days and restimulation with OVA measured 24 to 48 hrs post OVA challenge relative to control. The format is functional. The essentials:
(§3)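 Sera were taken on days 0, 7 and 14 from C57BL/6 mice sensitized s.c. with emulsion containing OVA 200 μg ± adjuvant 0.3 μmol and footpad-challenged with OVA on day 7. OVA-specific IgG, IgG1, IgG2b and IgG2c were measured by ELISA with HRP-coupled anti-mouse secondaries. EC50 was taken from absorbance at 450 nm plotted against log serum concentration.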

For data set [16], the species on record is Mus musculus. The data set is described as follows: Adjuvant activity in immunized C57BL/6 mouse assessed as increase in antigen specific IFNgamma production in spelnocytes at 0.3 umol treated with ovalbumin for 7 days followed by stimulation with OVA for 7 days and restimulation with OVA measured 24 to 48 hrs post OVA challenge. The format is functional, cell-based. The procedure, abridged:
(§4)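 C57BL/6 mice (8–12 wk) given s.c. oil-in-water emulsion (mineral oil/Tween-80/PBS 9:1:90) holding OVA 200 μg ± adjuvant 0.3 μmol; controls were OVA alone or no OVA. Footpad challenge with OVA 100 μg on day 7, spleens taken day 14. Splenocytes restimulated with OVA 10, 30 or 100 μg/mL. Cell number read at 450 nm after 3 h with a count reagent; IFN-γ and IL-17 measured by ELISA.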

The species entered for data set [17] is Mus musculus. The data set is described as follows: Adjuvant activity in immunized C57BL/6 mouse assessed as increase in OVA-specific IgG production in serum at 0.3 umol treated with ovalbumin for 7 days followed by stimulation with OVA for 7 days and restimulation with OVA measured 24 to 48 hrs post OVA challenge. The format is functional. The essentials:
as §3

The species entered for data set [18] is Mus musculus. The data set is described as follows: Adjuvant activity in immunized C57BL/6 mouse assessed as increase in OVA-specific IgG2b production in serum at 0.3 umol treated with ovalbumin for 7 days followed by stimulation with OVA for 7 days and restimulation with OVA measured 24 to 48 hrs post OVA challenge. The data set is classed as functional.

The species named for data set [19] is Mus musculus. The data set is described as follows: Adjuvant activity in immunized C57BL/6 mouse assessed as footpad swelling at 0.3 umol treated with ovalbumin for 7 days followed by stimulation with OVA for 7 days measured 24 to 48 hrs post OVA challenge. The data set is classed as functional.
For data set [20], the species on record is Mus musculus. The data set is described as follows: Adjuvant activity in immunized C57BL/6 mouse assessed as increase in IL-17 production in spelnocytes at 0.3 umol treated with ovalbumin for 7 days followed by stimulation with OVA for 7 days and restimulation with OVA measured 24 to 48 hrs post OVA challenge. The data set is classed as functional, cell-based. The procedure, abridged:
as §4

Data set [21] concerns T3, C-type lectin domain family 4 member E (Homo sapiens), Q9ULY5 [R183A].
T3 sequence (whole entry): T2 sequence (whole entry) with R183A
The data set is described as follows: Agonist activity at human mincle R183A mutant expressed in NFAT-GFP reporter cells up to 3000 pmol after 18 hrs by flow cytometric analysis. The format is cell-based. The essentials: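 The hMincle R183A mutant, made by site-directed mutagenesis, was retrovirally introduced into 2B4 NFAT-GFP cells expressing FcRγ only. Cells were stimulated on plates coated with increasing ligand amounts for 18 h, and NFAT-GFP was read by flow cytometry. Mean of two independent experiments in duplicate (±SEM).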

Data set [22] addresses T2, C-type lectin domain family 4 member E (Homo sapiens). In words: Agonist activity at human mincle coupled with FcRgamma expressed in 2B4-NFAT-GFP reporter cells at higher concentration after 18 hrs by flow cytometric analysis. The data set is classed as cell-based. The essentials: as §2
Data set [23] has as its target T1, C-type lectin domain family 4 member E (Mus musculus). The data set is described as follows: Agonist activity at mouse mincle coupled with FcRgamma expressed in 2B4-NFAT-GFP reporter cells at higher concentration after 18 hrs by flow cytometric analysis. The data set is classed as cell-based. The essentials: as §2

Substitutions are numbered along the chain they refer to. Activity calls are given as the source filed them. The rule behind the calls is not given here. Some results are limits rather than exact numbers.

On to `CCCCCCCOc1ccc(C(=O)OC[C@H]2O[C@H](O[C@H]3O[C@H](COC(=O)c4ccc(OCCCCCCC)cc4O)[C@@H](O)[C@H](O)[C@H]3O)[C@H](O)[C@@H](O)[C@@H]2O)c(O)c1`, for which the result in data set [1], in data set [2], in data set [3], in [4], in data set [5] and in [6] was Active. For the same compound, the result in data set [7] and in data set [10] was Active. Further, the result with BMDM [8], in the data set on BMDM [9], with BMDM [11] and in the data set with BMDM [12] was inactive. The Activity entry in data set [13] is recorded as “<= 0.1 EU/ml”.
With `CCCCCCCCCCCCCCCCCCCCCC(=O)OC[C@H]1O[C@H](O[C@H]2O[C@H](COC(=O)CCCCCCCCCCCCCCCCCCCCC)[C@@H](O)[C@H](O)[C@H]2O)[C@H](O)[C@@H](O)[C@@H]1O`, the result (in the data set listed under Mus musculus [14]; in data set [1]; in data set [2]; in data set [5]; in the data set filed under Mus musculus [15]; in data set [6]) was Active. Further, the result in the data set listed under Mus musculus [17] and in the data set listed under Mus musculus [18] was Active. The outcome in the data set listed under Mus musculus [16], in the data set listed under Mus musculus [19] and in the data set listed under Mus musculus [20] was inactive.
In the case of `CCCCCCCOc1ccc(C(=O)OC[C@H]2O[C@H](O[C@H]3O[C@H](COC(=O)c4ccc(OCCCCCCC)cc4)[C@@H](O)[C@H](O)[C@H]3O)[C@H](O)[C@@H](O)[C@@H]2O)cc1`, the outcome in [1], in data set [2], in data set [3], in data set [4], in data set [5] and in data set [6] was Active. The outcome in data set [7] and in data set [10] was Active. In addition, the result with BMDM [8], in the data set with BMDM [9], in the data set with BMDM [11] and in the data set on BMDM [12] was inactive. In data set [13], the Activity entry is listed as “<= 0.1 EU/ml”.
For the compound `CCCCCCCCCCCCCCCCCCCCCCCCCC(O)C(CCCCCCCCCCC1CC1CCCCCCCCCCCCCCCCCC)C(=O)OC[C@H]1O[C@H](O[C@H]2O[C@H](COC(=O)C(CCCCCCCCCCCCCCCCCCCCCCCC)C(O)CCCCCCCCCCCC3CC3CCCCCCCCCCCCCCCCCC)[C@@H](O)[C@H](O)[C@H]2O)[C@H](O)[C@@H](O)[C@@H]1O` (stereo not given in full), the result in [1], in data set [2], in data set [21], in data set [5] and in data set [6] was Active.
Consider `CCCCOc1ccc(C(=O)OC[C@H]2O[C@H](O[C@H]3O[C@H](COC(=O)c4ccc(OCCCC)cc4O)[C@@H](O)[C@H](O)[C@H]3O)[C@H](O)[C@@H](O)[C@@H]2O)c(O)c1`, for which the outcome (in data set [1]; in data set [2]; in [4]; in [6]; with BMDM [8]; with BMDM [9]) was inactive. Also, the result (in data set [10]; in the data set on BMDM [11]; in the data set on BMDM [12]) was inactive. The result in [5], in [22] and in data set [23] was Active. Besides, the Activity result in data set [13] was “<= 0.1 EU/ml”.

The record behind these values is ChEMBL document CHEMBL4033780, “Lipidated Brartemicin Analogues Are Potent Th1-Stimulating Vaccine Adjuvants” (J Med Chem, 2018).
